Results from ChEMBL document CHEMBL4024746, “Nonpyrogenic Molecular Adjuvants Based on norAbu-Muramyldipeptide and norAbu-Glucosaminyl Muramyldipeptide: Synthesis, Molecular Mechanisms of Action, and Biological Activities in Vitro and in Vivo” (J Med Chem, 2017).
Activity calls are given as the source filed them. The rule behind the calls is not given here.

How the values were obtained:
Oryctolagus cuniculus [1] = assay: Pyrogenic activity in Chinchilla rabbit assessed as change in maximum body temperature at 100 nmol/kg, iv using micellar foemulation measured at 30 mins time intervals; format: toxicity, organism-based; conditions: in vivo, 0.5 h
Summary of the method: (§1)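 Standard rabbit pyrogenicity test, three animals per group, iv or modified sc application of free (micellar) or liposomal formulations. Maximum temperature rise (+ΔTmax) summed per group; sum below 1.1 °C classed as nonpyrogenic. Temperature followed a further 24 h for delayed pyrogenicity.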

Oryctolagus cuniculus [2] = assay: Toxicity in Chinchilla rabbit assessed as weight loss at 100 nmol/kg, iv using micellar formulation measured up to 2 months post dose; format: organism-based; conditions: in vivo
Oryctolagus cuniculus [3] = assay: Toxicity in Chinchilla rabbit assessed as skin irritation at 100 nmol/kg, iv using micellar formulation measured up to 2 months post dose; format: organism-based; conditions: in vivo
[4] = biological target: Nucleotide-binding oligomerization domain-containing protein 2 (Homo sapiens) (UniProt Q9HC29); assay: Agonist activity at human NOD2 receptor expressed in mouse Raw-Blue reporter cells at 10 uM after 48 hrs by SEAP reporter gene assay; format: cell-based
Summary of the method: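 RAW 264.7-derived RAW-Blue cells carrying an NF-κB/AP-1-inducible SEAP reporter, exposed to compounds at 10 μM for 48 h. Colorimetric SEAP read-out at 650 nm. MDP serves as positive control. ANOVA with Dunnett's test versus untreated cells and versus MDP.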

[5] = biological target: T1, Nucleotide-binding oligomerization domain-containing protein 1 (Homo sapiens) (UniProt Q9Y239); assay: Agonist activity at human NOD1 receptor expressed in HEK-Blue reporter cells at 10 uM after 48 hrs by SEAP reporter gene assay; format: cell-based
T1 sequence (whole entry): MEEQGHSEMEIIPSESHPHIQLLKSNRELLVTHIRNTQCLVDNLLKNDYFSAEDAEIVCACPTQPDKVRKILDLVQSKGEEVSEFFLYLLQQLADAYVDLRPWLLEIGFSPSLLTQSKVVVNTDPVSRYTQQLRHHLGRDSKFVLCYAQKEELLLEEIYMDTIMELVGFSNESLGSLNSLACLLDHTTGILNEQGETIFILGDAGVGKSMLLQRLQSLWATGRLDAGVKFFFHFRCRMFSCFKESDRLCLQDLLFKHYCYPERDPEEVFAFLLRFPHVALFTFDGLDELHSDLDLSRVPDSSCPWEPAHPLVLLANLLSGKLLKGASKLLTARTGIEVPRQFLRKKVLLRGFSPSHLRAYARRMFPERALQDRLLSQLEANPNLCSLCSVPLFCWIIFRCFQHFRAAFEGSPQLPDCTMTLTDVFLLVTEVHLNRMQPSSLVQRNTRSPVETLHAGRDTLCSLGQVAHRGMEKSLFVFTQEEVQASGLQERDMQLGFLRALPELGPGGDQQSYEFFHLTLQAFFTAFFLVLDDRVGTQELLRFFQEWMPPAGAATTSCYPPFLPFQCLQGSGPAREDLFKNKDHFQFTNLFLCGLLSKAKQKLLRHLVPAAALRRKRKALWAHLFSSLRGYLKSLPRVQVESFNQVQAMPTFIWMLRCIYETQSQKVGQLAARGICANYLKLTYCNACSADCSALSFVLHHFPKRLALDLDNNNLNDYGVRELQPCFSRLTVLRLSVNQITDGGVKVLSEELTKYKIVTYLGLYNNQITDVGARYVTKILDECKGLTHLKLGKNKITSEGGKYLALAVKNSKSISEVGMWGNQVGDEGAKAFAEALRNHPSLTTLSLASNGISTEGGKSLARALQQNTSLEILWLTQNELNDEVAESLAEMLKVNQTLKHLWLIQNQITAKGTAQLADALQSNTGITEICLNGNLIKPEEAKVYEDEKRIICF
Summary of the method: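 HEK293 cells cotransfected with human NOD1 and an NF-κB/AP-1-inducible SEAP reporter, exposed to compounds at 10 μM for 48 h. SEAP is read at 650 nm with QUANTI-Blue. Diaminopimelic acid derivatives serve as NOD1 positive controls. Dunnett's test is used versus untreated cells.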

Mus musculus [6] = assay: Immuno-stimulatory activity in ICR mouse assessed as induction of GM-progenitor cell proliferation in serum at […], sc using liposomal formulation measured after 6 hrs; format: functional, organism-based
Summary of the method: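 Female ICR mice, 3 months old, four per group, given liposomal preparations sc at 100 nmol per dose in 200 μL. Serum collected 6 h later and added to cultured granulocyte–monocyte progenitors. GM-CFU colonies counted, with serum-free cells as baseline. Dunnett's test is used versus the infusion-solution control.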

Mus musculus [7] = assay: Adjuvant activity in OspA immunized BALB/c mouse assessed as induction of total Ig antibody production administered id loaded in rOspA proteoliposomes measured 14 days after boost immunization by ELISA; format: functional
Summary of the method: (§2)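 Female BALB/c mice, 6−8 weeks, five per group, immunized id with His-tagged rOspA (endotoxin below 2.5 EU/mg) on metallochelation liposomes (EPC/POPG/DOGS-NTA-Ni/adjuvant 71:19:5:5), 20 μg rOspA per dose; boost 14 days after prime. Pooled sera taken 14 days post-boost, run in duplicate by ELISA on 100 ng/well tag-free rOspA, diluted 1:1000–1:32000; reported as mean OD490 ± SD at 1:8000.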

[8] = biological target: NACHT, LRR and PYD domains-containing protein 3 (Homo sapiens, UniProt Q96P20); assay: Agonist activity at NLRP3 in human […] cells assessed as induction of LPS-induced IL-1beta secretion by HEK-Blue reporter cell based assay
Summary of the method: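 THP1-Null cells stimulated with compounds; mature IL-1β released is detected with HEK-Blue IL-1β cells through SEAP reporter activity in the supernatant, read colorimetrically with QUANTI-Blue. ATP serves as positive standard. Untreated HEK-Blue IL-1β cells serve as negative control; comparison by ANOVA with Dunnett's test.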

Oryctolagus cuniculus [9] = assay: Pyrogenic activity in New Zealand albino rabbit assessed as change in maximum body temperature at 100 nmol/kg, sc using liposomal formulation measured at 30 mins time intervals for 9 to 24 hrs (reference value: 0.2 degC); format: toxicity, organism-based; conditions: in vivo; summary of the method: as §1
Oryctolagus cuniculus [10] = assay: Toxicity in Chinchilla rabbit assessed as necrosis at site of application at 100 nmol/kg, iv using micellar formulation measured up to 2 months post dose; format: organism-based; conditions: in vivo
Oryctolagus cuniculus [11] = assay: Toxicity in Chinchilla rabbit assessed as behavioral changes at 100 nmol/kg, iv using micellar formulation measured up to 2 months post dose; format: organism-based; conditions: in vivo
Oryctolagus cuniculus [12] = assay: Toxicity in New Zealand albino rabbit assessed as weight loss at 100 nmol/kg, sc using liposomal formulation measured up to 2 months post dose; format: organism-based; conditions: in vivo
Oryctolagus cuniculus [13] = assay: Toxicity in New Zealand albino rabbit assessed as skin irritation at 100 nmol/kg, sc using liposomal formulation measured up to 2 months post dose; format: organism-based; conditions: in vivo
Oryctolagus cuniculus [14] = assay: Toxicity in New Zealand albino rabbit assessed as necrosis at site of application at 100 nmol/kg, sc using liposomal formulation measured up to 2 months post dose; format: organism-based; conditions: in vivo
Oryctolagus cuniculus [15] = assay: Toxicity in New Zealand albino rabbit assessed as behavioral changes at 100 nmol/kg, sc using liposomal formulation measured up to 2 months post dose; format: organism-based; conditions: in vivo
Mus musculus [16] = assay: Adjuvant activity in OspA immunized BALB/c mouse assessed as induction of total IgG1 antibody production administered id loaded in rOspA proteoliposomes measured 14 days after boost immunization by ELISA; format: functional; summary of the method: as §2
Mus musculus [17] = assay: Adjuvant activity in OspA immunized BALB/c mouse assessed as induction of total IgG2a antibody production administered id loaded in rOspA proteoliposomes measured 14 days after boost immunization by ELISA; format: functional; summary of the method: as §2
Mus musculus [18] = assay: Toxicity in BALB/c mouse assessed as irritation at site of drug application administered id loaded in rOspA proteoliposomes; conditions: in vivo, other
Summary of the method: (§3)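 Female BALB/c mice immunized id with rOspA metallochelation proteoliposomes carrying the adjuvant, prime and boost 14 days apart; injection sites inspected for irritation or local reactions.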

Mus musculus [19] = assay: Toxicity in BALB/c mouse assessed as local reactions at site of drug application administered id loaded in rOspA proteoliposomes; conditions: in vivo, other; summary of the method: as §3
[20] = biological target: Nucleotide-binding oligomerization domain-containing protein 2 (Homo sapiens) (UniProt Q9HC29); assay: Agonist activity at human NOD2 receptor expressed in mouse Raw-Blue reporter cells at 10 uM after 48 hrs in presence of gefitinib by SEAP reporter gene assay; format: cell-based
[21] = biological target: Nucleotide-binding oligomerization domain-containing protein 2 (Homo sapiens) (UniProt Q9HC29); assay: Agonist activity at human NOD2 receptor expressed in mouse Raw-Blue reporter cells at 10 uM after 24 hrs in presence of GSK717 by SEAP reporter gene assay
Oryctolagus cuniculus [22] = assay: Pyrogenic activity in New Zealand albino rabbit assessed as change in maximum body temperature at 25 ug/kg, sc using liposomal formulation measured at 30 mins time intervals for 9 to 24 hrs (reference value: 0.2 degC); format: organism-based; conditions: in vivo, 0.025 mg/kg
[23] = Solubility of the compound in ethanol; format: physicochemical
[24] = Solubility of the compound in DMSO; format: physicochemical
[25] = Solubility of the compound in PBS; format: physicochemical; conditions: buffer

Sequence of NACHT, LRR and PYD domains-containing protein 3 (Q96P20 whole entry, the tested form may be a part): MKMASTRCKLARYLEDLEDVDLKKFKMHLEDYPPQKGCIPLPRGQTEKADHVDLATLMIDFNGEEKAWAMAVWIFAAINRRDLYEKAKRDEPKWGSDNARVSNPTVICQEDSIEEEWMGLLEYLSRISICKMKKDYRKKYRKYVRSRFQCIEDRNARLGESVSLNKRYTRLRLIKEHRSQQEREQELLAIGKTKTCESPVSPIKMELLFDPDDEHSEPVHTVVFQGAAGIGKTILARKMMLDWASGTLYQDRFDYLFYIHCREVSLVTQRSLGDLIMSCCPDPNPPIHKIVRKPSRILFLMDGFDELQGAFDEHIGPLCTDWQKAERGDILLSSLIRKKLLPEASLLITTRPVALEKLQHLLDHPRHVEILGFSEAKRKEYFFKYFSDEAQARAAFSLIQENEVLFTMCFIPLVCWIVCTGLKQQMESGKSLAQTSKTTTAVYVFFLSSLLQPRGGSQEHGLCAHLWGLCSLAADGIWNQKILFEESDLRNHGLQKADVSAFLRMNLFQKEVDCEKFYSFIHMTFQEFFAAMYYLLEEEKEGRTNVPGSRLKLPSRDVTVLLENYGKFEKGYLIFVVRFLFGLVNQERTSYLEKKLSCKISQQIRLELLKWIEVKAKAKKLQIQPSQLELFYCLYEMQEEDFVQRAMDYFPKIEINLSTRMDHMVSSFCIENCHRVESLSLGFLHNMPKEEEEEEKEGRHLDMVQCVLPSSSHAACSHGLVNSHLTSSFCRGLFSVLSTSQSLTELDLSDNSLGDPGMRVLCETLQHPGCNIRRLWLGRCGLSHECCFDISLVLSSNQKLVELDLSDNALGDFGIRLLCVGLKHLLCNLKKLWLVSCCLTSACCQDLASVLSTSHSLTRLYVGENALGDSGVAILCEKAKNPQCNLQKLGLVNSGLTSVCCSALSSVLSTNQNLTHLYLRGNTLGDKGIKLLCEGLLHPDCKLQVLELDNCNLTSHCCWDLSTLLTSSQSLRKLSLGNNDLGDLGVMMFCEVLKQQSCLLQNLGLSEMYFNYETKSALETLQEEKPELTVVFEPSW
Sequence of Nucleotide-binding oligomerization domain-containing protein 2 (Homo sapiens) (Q9HC29 whole entry, the tested form may be a part): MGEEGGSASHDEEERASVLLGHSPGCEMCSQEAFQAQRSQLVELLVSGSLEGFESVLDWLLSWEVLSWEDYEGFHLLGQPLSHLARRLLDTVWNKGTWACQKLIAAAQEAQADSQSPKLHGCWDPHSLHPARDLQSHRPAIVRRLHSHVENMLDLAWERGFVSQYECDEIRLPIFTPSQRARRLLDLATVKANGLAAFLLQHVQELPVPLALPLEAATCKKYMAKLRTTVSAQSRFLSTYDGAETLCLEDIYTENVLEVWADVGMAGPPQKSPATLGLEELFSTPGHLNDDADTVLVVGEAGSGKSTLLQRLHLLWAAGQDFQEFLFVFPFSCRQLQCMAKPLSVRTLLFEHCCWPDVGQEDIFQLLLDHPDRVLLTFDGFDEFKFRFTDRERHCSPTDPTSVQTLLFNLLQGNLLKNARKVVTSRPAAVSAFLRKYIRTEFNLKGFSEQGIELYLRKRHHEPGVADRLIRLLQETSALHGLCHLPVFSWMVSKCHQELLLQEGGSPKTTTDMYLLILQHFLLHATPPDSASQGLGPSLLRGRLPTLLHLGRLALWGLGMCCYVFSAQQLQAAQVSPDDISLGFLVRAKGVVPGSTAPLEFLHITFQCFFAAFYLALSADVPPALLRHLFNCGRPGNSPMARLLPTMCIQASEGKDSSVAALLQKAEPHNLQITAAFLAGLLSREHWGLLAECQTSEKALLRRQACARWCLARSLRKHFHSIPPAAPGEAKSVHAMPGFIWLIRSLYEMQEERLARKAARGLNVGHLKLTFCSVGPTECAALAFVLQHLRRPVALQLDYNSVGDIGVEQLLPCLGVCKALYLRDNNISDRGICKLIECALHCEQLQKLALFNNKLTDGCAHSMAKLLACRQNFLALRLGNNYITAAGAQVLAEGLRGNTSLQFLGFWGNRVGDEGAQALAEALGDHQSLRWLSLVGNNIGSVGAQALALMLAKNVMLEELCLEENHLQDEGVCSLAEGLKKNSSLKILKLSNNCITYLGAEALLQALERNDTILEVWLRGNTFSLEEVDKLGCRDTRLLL

SMILES | deltaT (Oryctolagus cuniculus [1]) | Activity (Oryctolagus cuniculus [2]) | Activity (Oryctolagus cuniculus [3]) | Activity [4] | Activity [5] | Activity (Mus musculus [6]) | Activity (Mus musculus [7]) | Activity [8] | deltaT (Oryctolagus cuniculus [9]) | Activity (Oryctolagus cuniculus [10]) | Activity (Oryctolagus cuniculus [11]) | Activity (Oryctolagus cuniculus [12]) | Activity (Oryctolagus cuniculus [13]) | Activity (Oryctolagus cuniculus [14]) | Activity (Oryctolagus cuniculus [15]) | Activity (Mus musculus [16]) | Activity (Mus musculus [18]) | Activity (Mus musculus [19]) | Activity [20] | Activity [21] | also measured
CCCCCCCCCCCCCCC(CCCCCCCCCCCCCC)C(=O)NCCCC[C@H](NC(=O)CC[C@@H](NC(=O)[C@H](CC)NC(=O)CO[C@H]1[C@H](O)[C@@H](CO)OC(O)[C@@H]1NC(C)=O)C(N)=O)C(=O)O (stereo partly drawn) | 0.7 °C | Non-Toxic | Non-Toxic | Active | inactive | Active | Active | Active | 0.6 °C | Non-Toxic | Non-Toxic | Non-Toxic | Non-Toxic | Non-Toxic | Non-Toxic | Active | Non-Toxic | Non-Toxic | inactive | inactive | Activity (Mus musculus [17]): Active
CC(=O)N[C@H]1C(O)O[C@H](CO)[C@@H](O)[C@@H]1O[C@H](C)C(=O)N[C@@H](C)C(=O)N[C@H](CCC(=O)O)C(N)=O (stereo partly drawn) [MURAMYL DIPEPTIDE] | 2.9 °C | – | – | Active | inactive | Active | Active | Active | – | – | – | – | – | – | – | Active | Non-Toxic | Non-Toxic | inactive | inactive | deltaT (Oryctolagus cuniculus [22]): 2.7 °C
CCCCCCCCCCCCCCC(CCCCCCCCCCCCCC)C(=O)N[C@H]1[C@H](O[C@H]2[C@H](OCC(=O)N[C@@H](CC)C(=O)N[C@H](CCC(=O)O)C(N)=O)[C@@H](NC(C)=O)C(O)O[C@@H]2CO)O[C@H](CO)[C@@H](O)[C@@H]1O (stereo partly drawn) | 0.7 °C | Non-Toxic | Non-Toxic | Active | inactive | inactive | – | Active | 0.5 °C | Non-Toxic | Non-Toxic | Non-Toxic | Non-Toxic | Non-Toxic | Non-Toxic | – | – | – | inactive | inactive | solubility [23]: Insoluble; solubility [24]: Soluble; solubility [25]: Soluble
CCCCCCCCCCCCCCCCCC(=O)OC[C@H]1OC(O)[C@H](NC(C)=O)[C@@H](OCC(=O)N[C@@H](CC)C(=O)N[C@H](CCC(=O)O)C(N)=O)[C@@H]1O (stereo partly drawn) | 0.6 °C | Non-Toxic | Non-Toxic | Active | inactive | Active | – | Active | 0.6 °C | Non-Toxic | Non-Toxic | Non-Toxic | Non-Toxic | Non-Toxic | Non-Toxic | – | – | – | inactive | inactive | –
